Source: ChEMBL document CHEMBL3124769, “Synthesis and antitumor activities of novel dipeptide derivatives derived from dehydroabietic acid” (Bioorg Med Chem Lett, 2014)
Activity calls are given as the source filed them. The rule behind the calls is not given here.

What was measured:
HeLa [1] = assay: Cytotoxicity against human HeLa cells after 48 hrs by MTT assay; format: functional, cell-based
Method in brief: (§1)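 Cells from the six lines were plated and left to adhere for 24 h. They were then exposed to compounds at 100 to 0.01 µM for 48 h. After that the medium was replaced with complete medium and viability was read by MTT. IC50 came from the concentration series, and each experiment was done three times.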

SK-OV-3 = assay: Cytotoxicity against human SKOV3 cells after 48 hrs by MTT assay; format: functional, cell-based; conditions: SK-OV-3, 48 h; method in brief: as §1
HepG2 = assay: Cytotoxicity against human HepG2 cells after 48 hrs by MTT assay; format: functional, cell-based; conditions: HepG2, 48 h; method in brief: as §1
NCI-H460 = assay: Cytotoxicity against human NCI-H460 cells after 48 hrs by MTT assay; format: functional, cell-based; conditions: NCI-H460, 48 h; method in brief: as §1
[2] = Cytotoxicity against human Bel7404 cells after 48 hrs by MTT assay; format: functional, cell-based; conditions: BEL-7404, 48 h; method in brief: as §1
HCT-116 = assay: Cytotoxicity against human HCT116 cells after 48 hrs by MTT assay; format: functional, cell-based; conditions: HCT-116, 48 h; method in brief: as §1
HeLa [3] = assay: Induction of apoptosis in human HeLa cells after 12 hrs using annexin V/propidium iodide staining by flow cytometry; format: functional, cell-based
Method in brief: (§2)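 HeLa cells were treated at 5 or 10 µM for 12 h, with untreated cells run alongside for 12 h. Cells were washed in cold PBS and resuspended in binding buffer. They were stained with Annexin V-FITC, then PI, for 20 min in the dark and run on a flow cytometer. Quadrants: Q2 necrotic/late apoptotic, Q3 normal, Q4 early apoptotic. Apoptosis ratio = early + late.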

HeLa [4] = assay: Induction of apoptosis in human HeLa cells assessed as release of ROS at 5 to 10 uM after 12 hrs by fluorescence microscopic analysis; format: functional, cell-based
Method in brief: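 HeLa cells were given 5 or 10 µM for 12 h, with an untreated control handled the same way. Intracellular ROS was visualized by fluorescence microscopy using the probe 2,7-dichlorofluorescein diacetate.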

HeLa [5] = assay: Induction of apoptosis in human HeLa cells assessed as apoptotic morphology at 10 uM after 12 to 24 hrs by Hoechst 33258 staining; format: functional, cell-based
Method in brief: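 HeLa cells on coverslips were treated at 10 µM for 12 and 24 h, with an untreated 24 h control. They were fixed in 4% paraformaldehyde for 10 min, washed in PBS, stained with Hoechst 33258 for 5 min and washed again. Nuclei were viewed under fluorescence at 350 nm excitation and 460 nm emission.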

HeLa [6] = assay: Induction of apoptosis in human HeLa cells assessed as early apoptotic cells at 5 uM after 12 hrs using annexin V/propidium iodide staining by flow cytometry (reference value: 3.8%); format: functional; method in brief: as §2
HeLa [7] = assay: Induction of apoptosis in human HeLa cells assessed as necrotic cells at 10 uM after 12 hrs using annexin V/propidium iodide staining by flow cytometry (reference value: 2.1%); format: functional; method in brief: as §2
HeLa [8] = assay: Induction of apoptosis in human HeLa cells assessed as early apoptotic cells at 10 uM after 12 hrs using annexin V/propidium iodide staining by flow cytometry (reference value: 3.8%); format: functional; method in brief: as §2
HeLa [9] = assay: Induction of apoptosis in human HeLa cells assessed as activation of caspase 3/9 by spectrophotometry analysis; format: functional, cell-based; conditions: TDE = time-dependent effect
Method in brief: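 Caspase-3 and caspase-9 activities in treated HeLa cells were measured spectrophotometrically at time points from 3 to 24 h and compared with untreated controls.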

HeLa [10] = assay: Induction of apoptosis in human HeLa cells at 10 uM after 12 to 24 hrs by acridine orange/ethidium bromide staining; format: functional, cell-based
Method in brief: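 HeLa cells were seeded at 5×10⁴ cells/mL on coverslips and fed fresh medium with 10% FBS. They were treated at 10 µM for 12 and 24 h, with an untreated 24 h control. Coverslips were inverted onto AO/EB stain and examined by fluorescence microscopy. Scoring: green = live, green-yellow = early apoptotic, orange = late apoptotic/necrotic.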

HeLa [11] = assay: Induction of apoptosis in human HeLa cells assessed as apoptotic ratio at 10 uM after 12 hrs using annexin V/propidium iodide staining by flow cytometry (reference value: 2.3%); format: functional; method in brief: as §2
HeLa [12] = assay: Induction of apoptosis in human HeLa cells assessed as necrotic cells at 5 uM after 12 hrs using annexin V/propidium iodide staining by flow cytometry (reference value: 2.1%); format: functional; method in brief: as §2
HeLa [13] = assay: Induction of apoptosis in human HeLa cells assessed as change in mitochondrial membrane potential at 10 uM after 12 to 24 hrs by JC-1 staining; format: functional, cell-based
Method in brief: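 HeLa cells were exposed at 10 µM for 12 and 24 h, with an untreated 24 h control, then stained with JC-1. Monomers were excited at 514 nm (read 515–545 nm, green) and aggregates at 585 nm (read 570–600 nm, red). Depolarization was taken as a rise in the green/red intensity ratio.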

HeLa [14] = assay: Induction of apoptosis in human HeLa cells assessed as DNA fragmentation at 10 uM after 12 to 24 hrs by TUNEL assay; format: functional, cell-based
Method in brief: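 After 12 and 24 h at 10 µM, HeLa cells (untreated 24 h control) were fixed in 4% paraformaldehyde and permeabilized with 0.1% Triton X-100. Fragmented DNA 3′-ends were labeled with FITC-dUTP using a TUNEL kit. Cells were imaged by fluorescence microscopy at 488 nm excitation and 530 nm emission.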

HeLa [15] = assay: Induction of apoptosis in human HeLa cells assessed as DNA fragmentation at 5 to 15 uM after 24 hrs by agarose gel electrophoresis analysis; format: functional, cell-based
Method in brief: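 HeLa cells were exposed for 24 h at 5, 10 or 15 µM alongside untreated cells. Total cellular DNA was extracted and run on agarose gel electrophoresis to look for a nucleosome-sized ladder (~180–200 bp fragments).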

HeLa [16] = assay: Induction of apoptosis in human HeLa cells assessed as release of mitochondrial cytochrome c into cytosol at 5 to 10 uM after 12 hrs by fluorescence microscopic analysis; format: functional, cell-based
HeLa [17] = assay: Induction of apoptosis in human HeLa cells assessed as apoptotic ratio at 5 uM after 12 hrs using annexin V/propidium iodide staining by flow cytometry (reference value: 2.3%); format: functional; method in brief: as §2

Row | SMILES | IC50 (HeLa [1]) [µM] | IC50 (SK-OV-3) [µM] | IC50 (HepG2) [µM] | IC50 (NCI-H460) [µM] | IC50 [2] [µM] | IC50 (HCT-116) [µM] | other results
1 | CC(C)c1ccc2c(c1)CC[C@H]1[C@](C)(C(=O)N[C@H](Cc3ccccc3)C(=O)Nc3ccc(C(F)(F)F)cc3)CCC[C@]21C | 10.5 | 36.3 | 21.6 | 28.9 | 36.1 | 27.4 | –
2 | CC(C)c1ccc2c(c1)CC[C@H]1[C@](C)(C(=O)N[C@H](Cc3ccccc3)C(=O)Nc3ccc(F)c(Cl)c3)CCC[C@]21C | 11.1 | 30.5 | 32.9 | 26.8 | 26.1 | 39.3 | –
3 | CC(C)c1ccc2c(c1)CC[C@H]1[C@](C)(C(=O)N[C@H](Cc3ccccc3)C(=O)Nc3cccc(F)c3)CCC[C@]21C | 13.9 | 33.9 | 23.9 | 26.1 | 27.4 | 34.8 | –
4 | CC(C)c1ccc2c(c1)CC[C@H]1[C@](C)(C(=O)N[C@H](Cc3ccccc3)C(=O)Nc3ccc(Cl)c(Cl)c3)CCC[C@]21C | 28.8 | 33.1 | 20.4 | 27 | 44.7 | 40.9 | –
5 | CC(C)c1ccc2c(c1)CC[C@H]1[C@](C)(C(=O)N[C@H](Cc3ccccc3)C(=O)Nc3ccc(F)cc3)CCC[C@]21C | 10.8 | 20.1 | 27.1 | 22.8 | 21 | 27.4 | –
6 | CC(C)c1ccc2c(c1)CC[C@H]1[C@](C)(C(=O)N[C@H](Cc3ccccc3)C(=O)Nc3cc(Cl)ccc3Cl)CCC[C@]21C | 14.9 | 21.6 | 23.4 | 15.8 | 31 | 24.1 | –
7 | Cc1cccc(NC(=O)[C@@H](Cc2ccccc2)NC(=O)[C@]2(C)CCC[C@]3(C)c4ccc(C(C)C)cc4CC[C@@H]23)c1 | 18.2 | 29.8 | 26.9 | 32.4 | 34.6 | 32.5 | –
8 | Cc1ccc(NC(=O)[C@@H](Cc2ccccc2)NC(=O)[C@]2(C)CCC[C@]3(C)c4ccc(C(C)C)cc4CC[C@@H]23)cc1Cl | 10.1 | 37.8 | 36.9 | 26.1 | 41.2 | 32.3 | –
9 | CC(C)c1ccc2c(c1)CC[C@H]1[C@](C)(C(=O)N[C@H](Cc3ccccc3)C(=O)Nc3ccccc3Cl)CCC[C@]21C | 10.3 | 13.5 | 25.3 | 15.2 | 15.8 | 25.5 | –
10 | O=c1[nH]cc(F)c(=O)[nH]1 [FLUOROURACIL] | 80.5 | – | 27 | 36 | 26.8 | 24.4 | –
11 | CC(C)c1ccc2c(c1)CC[C@H]1[C@](C)(C(=O)N[C@H](Cc3ccccc3)C(=O)Nc3cccc(Cl)c3)CCC[C@]21C | 13.1 | 30.6 | 24.7 | 26.3 | 23.8 | 45.9 | –
12 | CC(C)c1ccc2c(c1)CC[C@H]1[C@](C)(C(=O)N[C@H](Cc3ccccc3)C(=O)Nc3ccc(Cl)cc3)CCC[C@]21C | 12.2 | 26.3 | 26.3 | 15.8 | 33.6 | 37.8 | –
13 | COc1cccc(NC(=O)[C@@H](Cc2ccccc2)NC(=O)[C@]2(C)CCC[C@]3(C)c4ccc(C(C)C)cc4CC[C@@H]23)c1 | 25.8 | 30.5 | 29.5 | 40.4 | 38.5 | 35.8 | –
14 | CC(C)c1ccc2c(c1)CC[C@H]1[C@](C)(C(=O)N[C@H](Cc3ccccc3)C(=O)Nc3ccccc3)CCC[C@]21C | 18.9 | 27.4 | 27.7 | 28.2 | 16.7 | 30.3 | –
15 | COc1ccc(NC(=O)[C@@H](Cc2ccccc2)NC(=O)[C@]2(C)CCC[C@]3(C)c4ccc(C(C)C)cc4CC[C@@H]23)cc1 | 4.94 | 23.8 | 12.4 | 17.2 | 15.3 | 15.7 | Activity (HeLa [3]): Dose-dependent effect; Activity (HeLa [4]): Active; Activity (HeLa [5]): Active; Activity (HeLa [6]): 9.4%; Activity (HeLa [7]): 14.5%; Activity (HeLa [8]): 19.2%; Activity (HeLa [9]): tde; Activity (HeLa [10]): Active; Activity (HeLa [11]): 33.7%; Activity (HeLa [12]): 3.2%; Activity (HeLa [13]): Active; Activity (HeLa [14]): Active; Activity (HeLa [15]): Active; Activity (HeLa [16]): Active; Activity (HeLa [17]): 12.6%
16 | CC(C)c1ccc2c(c1)CC[C@H]1[C@](C)(C(=O)N[C@H](Cc3ccccc3)C(=O)Nc3ccc(Br)cc3)CCC[C@]21C | 15.2 | 28.7 | 34.6 | 28.7 | 16.9 | 35.3 | –
17 | COc1ccc(OC)c(NC(=O)[C@@H](Cc2ccccc2)NC(=O)[C@]2(C)CCC[C@]3(C)c4ccc(C(C)C)cc4CC[C@@H]23)c1 | 19.3 | 53.8 | 38.1 | 27.4 | 56.3 | 36.8 | –
18 | CC(C)c1ccc2c(c1)CC[C@H]1[C@](C)(C(=O)O)CCC[C@]21C [DEHYDROABIETIC ACID] | 29.4 | 75 | 76.8 | 80.5 | 34.7 | 35.2 | –
19 | CC(C)c1ccc2c(c1)CC[C@H]1[C@](C)(C(=O)N[C@H](Cc3ccccc3)C(=O)Nc3cccc(Br)c3)CCC[C@]21C | 25.1 | 38.8 | 22.9 | 33.3 | 19.9 | 44.1 | –
20 | CC(C)c1ccc2c(c1)CC[C@H]1[C@](C)(C(=O)N[C@H](Cc3ccccc3)C(=O)Nc3cccc([N+](=O)[O-])c3)CCC[C@]21C | 12.8 | 20.1 | 25.3 | 32.8 | 27.1 | 27.4 | –
21 | Cc1ccc(NC(=O)[C@@H](Cc2ccccc2)NC(=O)[C@]2(C)CCC[C@]3(C)c4ccc(C(C)C)cc4CC[C@@H]23)cc1C | 14.3 | 51.8 | 42.8 | 37 | 48.2 | 32.1 | –
